Marks after values point to notes of the source that are not given here.
How the values were obtained:
[1] = tested on: pentylenetetrazol-induced clonic and tonic convulsions in mice; assay: PTZ seizures after oral dosing in mice; format: in vivo, C57BL/6N mice; details: for peak time of efficacy / effect on latency to produce convulsions: 10 mg/kg oral, 70 mg/kg PTZ; for effect on latency to produce convulsions: 2 to 8 h after dosing; for lethality/number tested, 2 h: 2 h pretreatment; for lethality/number tested, 2 h / lethality/number tested, 4 h / lethality/number tested, 8 h: 60 min observation
Summary of the method: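 Male C57BL/6N mice dosed orally (1% carboxymethylcellulose, 10 mL/kg). After the pretreatment interval, PTZ 70 mg/kg s.c. in 0.9% NaCl. Lethality and latency to death recorded over 60 min. Deaths compared with the vehicle + PTZ group by Fisher's exact test; n=6–7 per group.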

Partition coefficient = format: physicochemical; details: n-octanol/water, shake flask
Summary of the method: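 Miniaturised shake flask. Octanol stock (1000 μg/mL) mixed with presaturated n-octanol and presaturated water, shaken overnight at 500 rpm, then centrifuged 20 min at 16 000 RCF. Both layers read by UV absorbance at 300 nm against calibration curves; run in triplicate.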

[2] = Oral dose pharmacokinetics; format: in vivo, Sprague–Dawley rats; details: rat; for AUC(0-t) / Kp / Kp at 24 h / Cmax: male, Sprague-Dawley, po, 2 mg/kg; for Kp / Kp at 24 h: brain/plasma; for Cmax (brain): oral 2 mg/kg, Table 1
Summary of the method: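 Adult male Sprague–Dawley rats, cassette dosing by oral gavage at 2.0 mg/kg (0.4 mg/mL in 0.25% methyl cellulose/water), n=3 per time point (15 min, 40 min, 2 h, 6 h, 24 h). Under ketamine/xylazine i.p., blood taken by cardiac puncture and brains collected. Brain homogenised in methanol; plasma and brain extracts cleaned up by solid-phase extraction and quantified by UPLC–MS/MS. Values are means.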

[3] = Thermodynamic equilibrium solubility in water and other solvents; format: physicochemical; details: spectroscopic method
Kinetic = format: physicochemical; details: water, 37 °C
[4] = oral, 4 h pretreatment, PTZ 70 mg/kg
[5] = oral, 8 h pretreatment, PTZ 70 mg/kg

Row | SMILES | peak time of efficacy [1] | effect on latency to produce convulsions [1] | lethality/number tested, 2 h ([1]; oral, PTZ 70 mg/kg) | lethality/number tested, 4 h [1, 4] | lethality/number tested, 8 h [1, 5] | log P (Partition coefficient) | AUC(0-t) ([2]; brain) | Kp [2] | Kp at 24 h [2] | AUC(0-t) ([2]; plasma) | Cmax ([2]; plasma) | Cmax (brain) [2] | improvement in water solubility, salt form vs free base [3] | latency to death, 4 h [1, 4] | latency to death, 8 h [1, 5] | persistence in solution state (supersaturation) vs free base (Kinetic)
1 | C#Cc1ccc2c(c1)C(c1ccccn1)=NCc1c(-c3cnco3)ncn1-2 [KRM-II-81, 5-(8-Ethynyl-6-(pyridin-2-yl)-4H-benzo[f]imidazo[1,5-a][1,4]diazepin-3-yl)oxazole] | about 2 h | approximately a doubling of the latency to produce convulsions | 0/6 ^a | 0/6 ^a | 0/6 ^a | 1.763 ± 0.12 | 2.69 µM·h | 0.32 | 0.77 | 3.59 µM·h | 1830 nM | 594.2 nM |  |  |  | 
2 | C#Cc1ccc2c(c1)C(c1ccccn1)=NCc1c(-c3cnco3)ncn1-2.Cl [KRM-II-81·HCl, 2-(8-Ethynyl-3-(oxazol-5-yl)-4H-benzo[f]imidazo[1,5-a][1,4]diazepin-6-yl)pyridin-1-ium Chloride] | about 2 h | approximately a doubling of the latency to produce convulsions | 0/6 ^a | 1/6 | 1/6 | 0.53 ± 0.06 | 2.66 µM·h | 0.52 | 1 | 2.66 µM·h | 1320 nM | 689.1 nM | Approximately 13 fold | 15.68 s | 43.00 s | remain in the solution state for a longer period of time

Reference: paper PMC9366947 (ACS Omega, 2022)
